Assay results published in publication PMC4398643 (Analytical biochemistry, 2015).

Target: T1, 15-LOX-2 (Homo sapiens, UniProt O15296)
T1 sequence (O15296 1-676): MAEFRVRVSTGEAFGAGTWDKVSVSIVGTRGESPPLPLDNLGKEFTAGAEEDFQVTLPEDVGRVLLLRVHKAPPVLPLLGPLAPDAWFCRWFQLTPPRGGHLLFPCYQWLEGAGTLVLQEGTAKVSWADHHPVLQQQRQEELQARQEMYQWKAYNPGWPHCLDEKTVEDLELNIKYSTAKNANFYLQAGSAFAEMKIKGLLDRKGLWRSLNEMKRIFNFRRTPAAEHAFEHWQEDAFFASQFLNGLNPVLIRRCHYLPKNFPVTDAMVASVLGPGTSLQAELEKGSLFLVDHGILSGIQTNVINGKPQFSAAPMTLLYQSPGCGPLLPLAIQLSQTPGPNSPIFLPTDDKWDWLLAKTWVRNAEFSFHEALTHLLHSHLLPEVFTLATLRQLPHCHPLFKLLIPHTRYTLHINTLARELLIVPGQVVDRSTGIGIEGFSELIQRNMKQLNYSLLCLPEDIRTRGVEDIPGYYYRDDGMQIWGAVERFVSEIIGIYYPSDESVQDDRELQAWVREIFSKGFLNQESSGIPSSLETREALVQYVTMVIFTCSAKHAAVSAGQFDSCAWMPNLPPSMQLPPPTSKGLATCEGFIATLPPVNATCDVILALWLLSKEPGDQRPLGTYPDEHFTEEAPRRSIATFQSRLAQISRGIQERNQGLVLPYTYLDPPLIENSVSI
Test: 96-well allosteric effector assay
Type: biochemical
Conditions: for AA/GLA ratio (15-HETE/13-HOTrE(γ) peak area ratio): 4 µM AA and 16 µM GLA, ratio without effector 2.3 ± 0.1
How it was run: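 15-LOX-2 (~150 nM final) is preincubated 30 s with the perdeuterated effector in 50 mM ammonium bicarbonate, pH 7.5, with 0.01% PPS detergent in 96-well plates. Turnover uses AA:GLA at 1:4 (20 µM total substrate), kept below 20% conversion. Plates are held at 4° C during HPLC-MS analysis, with products identified by MS/MS. The substrate preference is the 15-HETE/13-HOTrE(γ) peak-area ratio.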

- AA/GLA ratio (15-HETE/13-HOTrE(γ) peak area ratio) (10 µM d30-13-HODE): 1.4 ± 0.1
- AA/GLA ratio (15-HETE/13-HOTrE(γ) peak area ratio) (20 µM d30-13-HODE): 1.1 ± 0.1
Compound: [2H]C(C([2H])=C([2H])C([2H])(O)C([2H])([2H])C([2H])([2H])C([2H])([2H])C([2H])([2H])C([2H])([2H])[2H])=C([2H])C([2H])([2H])C([2H])([2H])C([2H])([2H])C([2H])([2H])C([2H])([2H])C([2H])([2H])C([2H])([2H])C(=O)O (stereo not drawn) [d30-13-HODE]
- effect on AA and GLA catalysis (based on standard curve for AA and GLA products, data not shown): reducing AA catalysis, but not affecting GLA catalysis significantly
